Assay results taken from ChEMBL document CHEMBL5365533, “DNA major versus minor groove occupancy of monomeric and dimeric crystal violet derivatives. Toward structural correlations” (Bioorg Med Chem, 2023).

Tests used:
[1] = Displacement of Ethidium bromide from DDD (5-CGAATT-3') hairpin DNA (unknown origin)/EtBr complex assessed as decrease in initial absorbance of DNA by crystal violet staining based analysis
[2] = Displacement of Ethidium bromide from cMyc (5'-CACGTG-3') hairpin DNA (unknown origin)/EtBr complex assessed as decrease in initial absorbance of DNA by crystal violet staining based analysis
[3] = Displacement of Ethidium bromide from G6 (5'-GGGGGG-3') hairpin DNA (unknown origin)/EtBr complex assessed as decrease in initial absorbance of DNA by crystal violet staining based analysis
[4] = Binding affinity to DDD hairpin DNA (unknown origin) assessed as binding constant at 100 uM by ITC analysis
In short: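 Isothermal titration calorimetry of DDD hairpin (10 μM in cell) titrated with ligand (100 μM in syringe), 10 mM Tris-HCl pH 7.0, 30 °C; 25 injections of 10 μL. Heats of dilution subtracted; single-site binding model fitted; K averaged from triplicate experiments.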

[5] = test system: AT rich DNA; assay: Displacement of Ethidium bromide from AT3 (5'-ATATAT-3') hairpin DNA (unknown origin)/EtBr complex assessed as decrease in initial absorbance of DNA by crystal violet staining based analysis; format: nucleic-acid assay
[6] = Displacement of Ethidium bromide from STAT6 (5'-TCCTAG-3') hairpin DNA (unknown origin)/EtBr complex assessed as decrease in initial absorbance of DNA by crystal violet staining based analysis
[7] = Displacement of Ethidium bromide from NFAT1 (5-GAAAAA-3') hairpin DNA (unknown origin)/EtBr complex assessed as decrease in initial absorbance of DNA by crystal violet staining based analysis
[8] = test system: Calf thymus DNA; assay: Binding affinity to calf thymus DNA assessed as change in melting temperature by UV thermal denaturation assay; format: nucleic-acid assay; settings: Bos taurus
In short: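 CT DNA in 10 mM Tris-HCl pH 7.0 at a DNA:ligand ratio of 30:1, in 1 cm quartz cuvettes. Absorbance read every 2 °C from 25 to 95 °C, heating at 1 °C/min. Tm taken from first-derivative plots.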

[9] = test system: DNA; assay: Displacement of Ethidium bromide from (AT)5 (5'-GGGATATA-TATATCCC-3') DNA (unknown origin)/EtBr complex assessed as decrease in initial absorbance of DNA by crystal violet staining based analysis; format: nucleic-acid assay
[10] = test system: DNA; assay: Displacement of Ethidium bromide from A5T5 (5'-GGGAAAAATTTTTCCCCC-3') DNA (unknown origin)/EtBr complex assessed as decrease in initial absorbance of DNA by crystal violet staining based analysis; format: nucleic-acid assay
[11] = Displacement of Ethidium bromide from G5C5 (5'-AAAGGGGG-CCCCCTTT-3') DNA (unknown origin)/EtBr complex assessed as decrease in initial absorbance of DNA by crystal violet staining based analysis
[12] = test system: Calf thymus DNA; assay: Ratio of Kapp for displacement of ethidium bromide from calf thymus DNA/EtBr complex to Kapp for displacement of ethidium bromide from calf thymus DNA/EtBr in presence of methyl green; format: nucleic-acid assay; settings: Bos taurus
In short: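 Fluorescence titration of CT DNA (1.0 μM/bp) plus ethidium (0.5 μM), with or without netropsin or methyl green (0.5 μM each), against increasing ligand in 10 mM Tris-HCl pH 7.0. Excitation 520 nm, emission 590 nm, read after 3 min equilibration. C50 is the concentration giving 50% fluorescence loss; Kapp = 9.5×10^6 M⁻¹ × C_ethidium/C50.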

Which C50 [1] does the source give for `CN(C)c1ccc(C(=C2C=CC(=[N+](C)C)C=C2)c2ccc(C#Cc3cc4c(cc3C#Cc3ccc(C(=C5C=CC(=[N+](C)C)C=C5)c5ccc(N(C)C)cc5)cc3)OCO4)cc2)cc1` here?
Its C50 is 1.27 µM.

What about the C50 [2] of the same molecule?
Its C50 is 1.95 µM.

And the C50 [3]?
The C50 was 1.32 µM.

And the K [4]?
Its K is 0.5 10^5/M.

What about the C50 [5] of the same molecule?
The C50 was 1.52 µM.

And the C50 [6]?
The C50 was 1.91 µM.

What about the C50 [7] of the same molecule?
The C50 was 2.22 µM.

What about the ΔTm [8] of the same molecule?
The ΔTm was 2.6 °C.

Which C50 [9] does the source give for `CN(C)c1ccc(C(=C2C=CC(=[N+](C)C)C=C2)c2ccc(N(C)C)c(-c3ccccc3)c2)cc1` here?
The C50 was 2.75 µM.

What about the K [4] of the same molecule?
The K was 96.4 10^5/M.

And the C50 [10]?
The C50 was 2.61 µM.

And the ΔTm [8]?
The ΔTm was 6.2 °C.

What about the C50 [11] of the same molecule?
Its C50 is 2.99 µM.

What about the Ratio [12] of the same molecule?
Its Ratio is 2.3.

Which results are given for `CC1=CC(=[N+](C)C)C=CC1=C(c1ccc(N(C)C)cc1C)c1ccc(N(C)C)cc1C`?
C50 [9]: 2.3 µM; K [4]: 1.2 10^5/M; C50 [10]: 2.4 µM; ΔTm [8]: 2.6 °C; C50 [11]: 7.21 µM

For `CN(C)c1ccc(C(=C2C=CC(=[N+](C)C)C=C2)c2ccc(-c3cc4c(cc3-c3ccc(C(=C5C=CC(=[N+](C)C)C=C5)c5ccc(N(C)C)cc5)cc3)OCO4)cc2)cc1`, which C50 [1] is on record?
Its C50 is 1.47 µM.

And the C50 [2]?
Its C50 is 1.42 µM.

What about the C50 [3] of the same molecule?
Its C50 is 1.25 µM.

And the K [4]?
The K was 2.4 10^5/M.

And the C50 [5]?
The C50 was 1.36 µM.

What about the C50 [6] of the same molecule?
The C50 was 1.32 µM.

What about the C50 [7] of the same molecule?
Its C50 is 1.23 µM.

What about the ΔTm [8] of the same molecule?
The ΔTm was 2.6 °C.

What does the source list for `CN(C)c1ccc(C(=C2C=CC(=[N+](C)C)C=C2)c2ccc(N(C)C)c(-c3ccccc3)c2)cc1-c1ccccc1`?
C50 [9]: 1.81 µM; K [4]: 0.3 10^5/M; C50 [10]: 1.83 µM; ΔTm [8]: 1.6 °C; C50 [11]: 2.09 µM
